Source: ChEMBL document CHEMBL1641375, “Antitumor agents 279. Structure-activity relationship and in vivo studies of novel 2-(furan-2-yl)naphthalen-1-ol (FNO) analogs as potent and selective anti-breast cancer agents” (2011)
In brackets after ≈: the same amount, converted by molar mass.

Experiments:
SK-BR-3 [1] = test: Cytotoxicity against human SKBR3 cells after 72 hrs by MTT assay; format: functional; settings: SK-BR-3, 72 h, read-out: ED50 (the source's name)
In short: (§1)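 Focused human tumour panel: A549 (non-small cell lung), DU145 (prostate), KB (nasopharyngeal), KB-VIN (MDR KB subline selected with vincristine), MDA-MB-231 (ER-negative basal-like breast), SK-BR-3 (ER-negative, HER2-overexpressing luminal-like breast), ZR-75-1 (ER-positive, HER2-overexpressing luminal-like breast). Run by previously published methods.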

ZR-75-1 [2] = test: Cytotoxicity against human ZR-75-1 cells after 72 hrs by MTT assay; format: functional; settings: ZR-75-1, 72 h, read-out: ED50 (the source's name); in short: as §1
KB = test: Cytotoxicity against human KB cells after 72 hrs by MTT assay; format: functional; settings: read-out: ED50 (the source's name); in short: as §1
[3] = Cytotoxicity against human KBVIN cells after 72 hrs by MTT assay; format: functional; settings: read-out: ED50 (the source's name); in short: as §1
DU-145 = test: Cytotoxicity against human DU145 cells after 72 hrs by MTT assay; format: functional; settings: DU-145, 72 h, read-out: ED50 (the source's name); in short: as §1
MDA-MB-231 [4] = test: Cytotoxicity against human MDA-MB-231 cells after 72 hrs by MTT assay; format: functional; settings: MDA-MB-231, 72 h, read-out: ED50 (the source's name); in short: as §1
A549 [5] = test: Cytotoxicity against human A549 cells after 72 hrs by MTT assay; format: functional; settings: A549, 72 h, read-out: ED50 (the source's name); in short: as §1
SK-BR-3 [6] = test: Selectivity ratio, ED50 for human KBVIN cells to ED50 for human SKBR3 cells; format: functional
SK-BR-3 [7] = test: Selectivity ratio, ED50 for human DU145 cells to ED50 for human SKBR3 cells; format: functional
MDA-MB-231 [8] = test: Selectivity ratio, ED50 for human MDA-MB-231 cells to ED50 for human SKBR3 cells; format: functional
A549 [9] = test: Selectivity ratio, ED50 for human A549 cells to ED50 for human SKBR3 cells; format: functional
ZR-75-1 [10] = test: Selectivity ratio, ED50 for human ZR-75-1 cells to ED50 for human SKBR3 cells; format: functional
SK-BR-3 [11] = test: Selectivity ratio, ED50 for human KB cells to ED50 for human SKBR3 cells; format: functional
[12] = Inhibition of mammary epithelial cells proliferation in Brca1/p53-deficient C57BL/6 and 129/Sv mouse assessed as reduction of BrdU positive cells at 0.1 mg, po qd for 11 days relative to control in presence of bromodeoxyuridine treated orally with drinking water last 3 days of treatment; format: functional, Epithelial cell; settings: in the assay text read “ip qd” for “po qd”
In short: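 Three-month-old Brca1f11/f11p53f5&6/f5&6Crec or wild-type mice (mixed C57BL/6 and 129/Sv background) dosed 0.1 mg i.p. daily for 11 days. Dosing solution was 10 µL of a 10 mg/mL DMSO stock with 30 µL 40% PEG and 60 µL 0.9% NaCl; vehicle lacked compound. BrdU given in drinking water over the last 3 days. Glands fixed in 4% paraformaldehyde, paraffin-sectioned, citrate pH 6.0 antigen retrieval, anti-BrdU 1:1000. BrdU-positive cells per duct counted over ≥15 ducts/animal, ≥3 mice/genotype.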

[13] = Inhibition of mammary epithelial cells proliferation in Brca1/p53-deficient C57BL/6 and 129/Sv mouse assessed as reduction of mammary gland branching point at 0.1 mg, po qd for 11 days relative to control; format: functional, Epithelial cell; settings: in the assay text read “ip qd” for “po qd”
In short: (§2)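 Three-month-old Brca1/p53-deficient or wild-type mice (C57BL/6 × 129/Sv background) received 0.1 mg i.p. daily for 11 days in DMSO/40% PEG/0.9% NaCl, or vehicle alone. Mammary gland whole mounts were fixed in Carnoy's fixative for 3 h and stained with Carmine alum overnight. Branching points were counted in three random areas totalling about 2 mm2.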

Epithelial cell = test: Inhibition of wild type mammary epithelial cells proliferation in wild type C57BL/6 and 129/Sv mouse assessed as reduction of mammary gland branching point at 0.1 mg, po qd for 11 days relative to control; format: functional; settings: in the assay text read “ip qd” for “po qd”; in short: as §2

Row | Structure (SMILES) | EC50 (SK-BR-3 [1]) [µg/mL] | EC50 (ZR-75-1 [2]) [µg/mL] | EC50 (KB) [µg/mL] | EC50 [3] [µg/mL] | EC50 (DU-145) [µg/mL] | EC50 (MDA-MB-231 [4]) [µg/mL] | EC50 (A549 [5]) [µg/mL] | Ratio ED50 (SK-BR-3 [6]) | Ratio ED50 (SK-BR-3 [7]) | Ratio ED50 (MDA-MB-231 [8]) | Ratio ED50 (A549 [9]) | Ratio ED50 (ZR-75-1 [10]) | Ratio ED50 (SK-BR-3 [11]) | inhibition (INH) [12] [%] | inhibition (INH) [13] [%] | inhibition (INH) (Epithelial cell) [%]
1 | CCOc1c(-c2occ(C)c2C(=O)O)ccc2c(CC)cccc12 | > 10 | > 10 | > 10 | > 10 | > 10 | > 10 | > 10 |  |  |  |  |  |  |  |  | 
2 | CCOC(=O)c1c(C)coc1-c1ccc2c(CC)cccc2c1OC | 2.5 (≈ 7.39 µM) | 3.9 (≈ 11.5 µM) | 2.2 (≈ 6.5 µM) | 1.8 (≈ 5.32 µM) | 2.2 (≈ 6.5 µM) | 4.3 (≈ 12.7 µM) | 3.8 (≈ 11.2 µM) |  |  |  |  |  |  |  |  | 
3 | CCCOC(=O)c1c(C)coc1-c1ccc2c(CC)cccc2c1OC | > 10 | > 10 | > 10 | > 10 | > 10 | > 10 | > 10 |  |  |  |  |  |  |  |  | 
4 | CCc1cccc2c(OC)c(-c3occ(C)c3C(=S)OC)ccc12 | 6.3 (≈ 18.5 µM) | 5.8 (≈ 17 µM) | 4.3 (≈ 12.6 µM) | 5.1 (≈ 15 µM) | 5.7 (≈ 16.7 µM) | 7.1 (≈ 20.9 µM) | 6.2 (≈ 18.2 µM) |  |  |  |  |  |  |  |  | 
5 | CCc1cccc2c(OC)c(-c3occ(C)c3C(=O)NC)ccc12 | > 10 | > 10 | > 10 | > 10 | > 10 | > 10 | > 10 |  |  |  |  |  |  |  |  | 
6 | CCc1cccc2c(OC)c(-c3occ(C)c3C(=O)On3nnc4ccccc43)ccc12 | > 10 | > 10 | > 10 | > 10 | > 10 | > 10 | > 10 |  |  |  |  |  |  |  |  | 
7 | CCOc1c(-c2occ(C)c2C(=O)OC)ccc2c(CC)cccc12 | 1.9 (≈ 5.61 µM) | 1.2 (≈ 3.55 µM) | 1.8 (≈ 5.32 µM) | 1.7 (≈ 5.02 µM) | 1.9 (≈ 5.61 µM) | 1.1 (≈ 3.25 µM) | 2.4 (≈ 7.09 µM) |  |  |  |  |  |  |  |  | 
8 | CCc1cccc2c(OC)c(-c3occ(C)c3CO)ccc12 | 0.73 (≈ 2.46 µM) | > 10 | 7.1 (≈ 24 µM) | 6.6 (≈ 22.3 µM) | 7.2 (≈ 24.3 µM) | > 10 | 9.6 (≈ 32.4 µM) | 9 | 9 | > 13.7 | 13.2 | > 13.7 | 9 |  |  | 
9 | CCOc1c(-c2occ(C)c2CO)ccc2c(CC)cccc12 | 8.8 (≈ 28.4 µM) | 1.4 (≈ 4.51 µM) | > 10 | 6.4 (≈ 20.6 µM) | > 10 | 1.7 (≈ 5.48 µM) | > 10 |  |  |  |  |  |  |  |  | 
10 | CCc1cccc2c(OC(C)=O)c(-c3occ(C)c3COC(C)=O)ccc12 | > 10 | > 10 | > 10 | > 10 | > 10 | > 10 | > 10 |  |  |  |  |  |  |  |  | 
11 | CCc1cccc2c(OC)c(-c3occ(C)c3COC)ccc12 | > 10 | 9.7 (≈ 31.3 µM) | > 10 | 8.8 (≈ 28.4 µM) | > 10 |  | > 10 |  |  |  |  |  |  |  |  | 
12 | CCOCc1c(C)coc1-c1ccc2c(CC)cccc2c1OC | > 10 | 9.1 (≈ 28.1 µM) | > 10 | > 10 | > 10 |  | > 10 |  |  |  |  |  |  |  |  | 
13 | CCc1cccc2c(OC)c(-c3occ(C)c3CBr)ccc12 | > 10 | 4.6 (≈ 12.8 µM) | > 10 | > 10 | > 10 |  | > 10 |  |  |  |  |  |  |  |  | 
14 | CCc1cccc2c(OC)c(-c3occ(C)c3COCC(F)(F)F)ccc12 | 5.3 (≈ 14 µM) | 5.3 (≈ 14 µM) | 6.6 (≈ 17.4 µM) | 6 (≈ 15.9 µM) | 5.7 (≈ 15.1 µM) |  | > 10 |  |  |  |  |  |  |  |  | 
15 | CCc1cccc2c(OC)c(-c3occ(C)c3COC(C)=O)ccc12 | > 10 | 3.5 (≈ 10.3 µM) | > 10 | > 10 | > 10 |  | > 10 |  |  |  |  |  |  |  |  | 
16 | CCc1cccc2c(OC)c(-c3occ(C)c3COC(=O)CCN(CC)CC)ccc12 | > 10 | 1.7 (≈ 4.01 µM) | > 10 | > 10 | > 10 | 0.85 (≈ 2.01 µM) | > 10 |  |  |  |  |  |  |  |  | 
17 | CCOc1c(-c2occ(C)c2COC)ccc2c(CC)cccc12 | > 10 | > 10 | > 10 | 5.9 (≈ 18.2 µM) | > 10 | 4.9 (≈ 15.1 µM) | > 10 |  |  |  |  |  |  |  |  | 
18 | CCOc1c(-c2occ(C)c2COC(C)=O)ccc2c(CC)cccc12 | > 10 | 4.9 (≈ 13.9 µM) | > 10 | 5.8 (≈ 16.5 µM) | > 10 | > 10 | > 10 |  |  |  |  |  |  |  |  | 
19 | CCc1cccc2c(O)c(-c3occ(C)c3C(=O)O)ccc12 | 1 (≈ 3.37 µM) | 0.3 (≈ 1.01 µM) | 9.1 (≈ 30.7 µM) | 7 (≈ 23.6 µM) | 8.7 (≈ 29.4 µM) |  |  |  |  |  |  |  |  | 83 | 70 | 29
20 | CCc1cccc2c(OC)c(-c3occ(C)c3C(=O)OC)ccc12 | 1.2 (≈ 3.7 µM) | 1.3 (≈ 4.01 µM) | 1.7 (≈ 5.24 µM) | 1.3 (≈ 4.01 µM) | 2.2 (≈ 6.78 µM) | 2.3 (≈ 7.09 µM) | 1.5 (≈ 4.62 µM) |  |  |  |  |  |  |  |  | 
